According to ChEMBL document CHEMBL1687829, “Evaluation of hepatotoxicity with off-label oral-treatment doses of voriconazole for invasive fungal infections” (Antimicrob Agents Chemother, 2011):

Columns and labels:
[1] = test system: Homo sapiens; experiment: Hepatotoxicity in patient assessed as three times increase in upper limit of normal ALT level at 200 mg, po bid for 72 days; type: toxicity, organism-based; conditions: in vivo, 1728 h
Summary of the method: (§1)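 Retrospective cohort at one hospital, 2006–2008. Patients received ≥7 days of oral voriconazole treatment for possible, probable or proven invasive fungal infection, with baseline and follow-up liver enzymes available; prophylaxis use was excluded. Groups were fixed 200 mg twice daily (n = 25) or weight-based 4 mg/kg twice daily after day 1 (n = 84). Read-out was number (%) of patients with a value >5× baseline or >3× ULN.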

[2] = test system: Homo sapiens; experiment: Hepatotoxicity in patient assessed as three times increase in upper limit of normal […] level at 200 mg, po bid for 72 days; type: toxicity, organism-based; conditions: in vivo, 1728 h; summary of the method: as §1
[3] = test system: Homo sapiens; experiment: Hepatotoxicity in patient assessed as three times increase in upper limit of normal […] level at 297.3 mg, po bid for 76.1 days; type: toxicity, organism-based; conditions: in vivo, 1826.4 h; summary of the method: as §1
[4] = test system: Homo sapiens; experiment: Hepatotoxicity in patient assessed as five times increase in baseline ALT level at 200 mg, po bid for 72 days; type: toxicity, organism-based; conditions: in vivo, 1728 h; summary of the method: as §1
[5] = test system: Homo sapiens; experiment: Hepatotoxicity in patient assessed as five times increase in baseline ALP level at 200 mg, po bid for 72 days; type: toxicity, organism-based; conditions: in vivo, 1728 h; summary of the method: as §1
[6] = test system: Homo sapiens; experiment: Hepatotoxicity in patients assessed as five times increase in baseline bilirubin level at 297.3 mg, po bid for 76.1 days; type: toxicity, organism-based; conditions: in vivo, 1826.4 h; summary of the method: as §1
[7] = test system: Homo sapiens; experiment: Hepatotoxicity in patients assessed as three times increase in upper limit of normal bilirubin level at 297.3 mg, po bid for 76.1 days; type: toxicity, organism-based; conditions: in vivo, 1826.4 h; summary of the method: as §1
[8] = test system: Homo sapiens; experiment: Hepatotoxicity in patients assessed as three times increase in upper limit of normal bilirubin level at 200 mg, po bid for 72 days; type: toxicity, organism-based; conditions: in vivo, 1728 h; summary of the method: as §1
[9] = test system: Homo sapiens; experiment: Toxicity in patients assessed as adverse event at 297.3 mg, po bid for 76.1 days; type: organism-based; conditions: in vivo, 1826.4 h
Summary of the method: (§2)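 Same retrospective cohort (fixed 200 mg twice daily, n = 25, versus weight-based oral dosing, n = 84; ≥7 days of treatment). The outcome was voriconazole discontinuation that the practitioner attributed to an adverse drug event, taken from the medical records. Counts and % per group were compared between groups.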

[10] = test system: Homo sapiens; experiment: Hepatotoxicity in patient assessed as five times increase in baseline AST level at 297.3 mg, po bid for 76.1 days; type: toxicity, organism-based; conditions: in vivo, 1826.4 h; summary of the method: as §1
[11] = test system: Homo sapiens; experiment: Hepatotoxicity in patients assessed as five times increase in baseline bilirubin level at 200 mg, po bid for 72 days; type: toxicity, organism-based; conditions: in vivo, 1728 h; summary of the method: as §1
[12] = test system: Homo sapiens; experiment: Hepatotoxicity in patient assessed as five times increase in baseline ALT level at 297.3 mg, po bid for 76.1 days; type: toxicity, organism-based; conditions: in vivo, 1826.4 h; summary of the method: as §1
[13] = test system: Homo sapiens; experiment: Hepatotoxicity in patient assessed as three times increase in upper limit of normal ALT level at 297.3 mg, po bid for 76.1 days; type: toxicity, organism-based; conditions: in vivo, 1826.4 h; summary of the method: as §1
[14] = test system: Homo sapiens; experiment: Toxicity in patient assessed as visual disturbance at 297.3 mg, po bid for 76.1 days; type: organism-based; conditions: in vivo, 1826.4 h
Summary of the method: (§3)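 Retrospective chart review of the same cohort: adults on ≥7 days of oral voriconazole treatment, either fixed 200 mg twice daily (n = 25) or weight-based dosing (n = 84). Visual disturbances were taken from the medical records as a secondary adverse-event endpoint and given as number (%) of patients per group.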

[15] = test system: Homo sapiens; experiment: Toxicity in patient assessed as visual disturbance at 200 mg, po bid for 72 days; type: organism-based; conditions: in vivo, 1728 h; summary of the method: as §3
[16] = test system: Homo sapiens; experiment: Hepatotoxicity in patient assessed as five times increase in baseline AST level at 200 mg, po bid for 72 days; type: toxicity, organism-based; conditions: in vivo, 1728 h; summary of the method: as §1
[17] = test system: Homo sapiens; experiment: Hepatotoxicity in patient assessed as five times increase in baseline […] level at 297.3 mg, po bid for 76.1 days; type: toxicity, organism-based; conditions: in vivo, 1826.4 h; summary of the method: as §1
[18] = test system: Homo sapiens; experiment: Toxicity in patients assessed as adverse event at 200 mg, po bid for 72 days; type: organism-based; conditions: in vivo, 1728 h; summary of the method: as §2
[19] = test system: Homo sapiens; experiment: Hepatotoxicity in patient assessed as three times increase in upper limit of normal AST level at 297.3 mg, po bid for 76.1 days; type: toxicity, organism-based; conditions: in vivo, 1826.4 h; summary of the method: as §1
[20] = test system: Homo sapiens; experiment: Hepatotoxicity in patient assessed as three times increase in upper limit of normal AST level at 200 mg, po bid for 72 days; type: toxicity, organism-based; conditions: in vivo, 1728 h; summary of the method: as §1

`C[C@@H](c1ncncc1F)[C@](O)(Cn1cncn1)c1ccc(F)cc1F` [VORICONAZOLE] showed an Activity [1] of 12%, an Activity [2] of 32% and an Activity [3] of 11.9%. The Activity [4] was 24%, the Activity [5] was 4% and the Activity [6] was 3.6%. The Activity [7] was 6%, the Activity [8] was 16% and the Activity [9] was 16.9%. The Activity [10] was 15.5%, the Activity [11] was 12% and the Activity [12] was 13.1%. For the same molecule, the Activity [13] was 15.5%, the Activity [14] was 3.6% and the Activity [15] was 4%. It also gave an Activity [16] of 12%, an Activity [17] of 3.6% and an Activity [18] of 0%. For the same molecule, the Activity [19] was 20.2% and the Activity [20] was 16%.
